Reference: ChEMBL document CHEMBL2417493, “Novel cycloalkylthiophene-imine derivatives bearing benzothiazole scaffold: synthesis, characterization and antiviral activity evaluation” (Bioorg Med Chem Lett, 2013)
In brackets after ≈: the same amount, converted by molar mass. Activity calls are given as the source filed them. The calls are words filed in the database; no cut-off is given here.

Columns and labels:
unidentified adenovirus [1] = test: Antiviral activity against Adenovirus type 7 infected in human HeLa cells assessed as inhibition of virus-induced cytopathogenicity after 48 hrs by crystal violet staining method; type: functional, organism-based
In short: (§1)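 Virus–cell pairings were EV71 in RD, CVB5 in HepG2, ADV7 in HeLa and influenza A H1N1 in MDCK. Compounds were added […], and total infectivity was read by crystal violet staining. EC50 is the concentration reducing viral replication by 50%. Values are mean SD of three independent experiments.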

Enterovirus [2] = test: Antiviral activity against Enterovirus 71 infected in human rhabdomyosarcoma cells assessed as inhibition of virus-induced cytopathogenicity after 48 hrs by crystal violet staining method; type: functional, organism-based; conditions: for EC50: Enterovirus, 71, 48 h; in short: as §1
Coxsackievirus B5 [3] = test: Antiviral activity against Coxsackievirus B5 infected in human HepG2 cells assessed as inhibition of virus-induced cytopathogenicity at 32 ug/ml after 48 hrs by crystal violet staining method; type: functional
In short: (§2)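 Single-concentration screen with these pairings: RD/EV71, HepG2/CVB5, HeLa/ADV7, MDCK/H1N1. Cells were infected and kept 48 h in the presence of compound at one fixed concentration; some EV71 tests used the lower level. Inhibition of virus proliferation was read by crystal violet staining.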

[4] = Cytotoxicity against human HeLa cells after 72 hrs by MTT assay; type: cell-based
In short: (§3)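 MTT assay on RD (rhabdomyosarcoma), HepG2 and HeLa cell lines. CC50 is the concentration that cut cell viability by 50% relative to 0.1% DMSO-treated mock-control cells. Values are mean and SD of three independent experiments.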

Enterovirus [5] = test: Antiviral activity against Enterovirus 71 infected in human rhabdomyosarcoma cells assessed as inhibition of virus-induced cytopathogenicity at 32 ug/ml after 48 hrs by crystal violet staining method; type: functional; in short: as §2
[6] = Selectivity index, ratio of CC50 for human HepG2 cells to EC50 for Coxsackievirus B5 infected in human HepG2 cells; type: toxicity, cell-based; conditions: read-out: Ratio CC50/EC50
In short: (§4)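 Antiviral pairings were EV71 in RD cells, CVB5 in HepG2 cells and ADV7 in HeLa cells. Compounds were added […], and total infectivity was read by crystal violet staining. EC50 is the concentration that cut viral replication by 50%. CC50 came from MTT relative to 0.1% DMSO mock control. SI = CC50/EC50. Data are from three independent experiments.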

Influenza A virus [7] = test: Antiviral activity against influenza A virus H1N1 infected in dog MDCK cells assessed as inhibition of virus-induced cytopathogenicity after 48 hrs by crystal violet staining method; type: functional, organism-based; in short: as §1
Influenza A virus [8] = test: Antiviral activity against influenza A virus H1N1 infected in dog MDCK cells assessed as inhibition of virus-induced cytopathogenicity at 32 ug/ml after 48 hrs by crystal violet staining method; type: functional, organism-based; in short: as §2
[9] = Cytotoxicity against human rhabdomyosarcoma cells after 72 hrs by MTT assay; type: cell-based, Rhabdomyosarcoma cell; in short: as §3
unidentified adenovirus [10] = test: Antiviral activity against Adenovirus type 7 infected in human HeLa cells assessed as inhibition of virus-induced cytopathogenicity at 32 ug/ml after 48 hrs by crystal violet staining method; type: functional; in short: as §2
[11] = Cytotoxicity against human HepG2 cells after 72 hrs by MTT assay; type: cell-based; in short: as §3
Coxsackievirus B5 [12] = test: Antiviral activity against Coxsackievirus B5 infected in human HepG2 cells assessed as inhibition of virus-induced cytopathogenicity after 48 hrs by crystal violet staining method; type: functional, organism-based; conditions: for EC50: Enterovirus B, HepG2, 48 h; in short: as §1
[13] = Selectivity index, ratio of CC50 for human rhabdomyosarcoma cells to EC50 for Enterovirus 71 infected in human rhabdomyosarcoma cells; type: toxicity; conditions: read-out: Ratio CC50/EC50; in short: as §4

Compound | inhibition (INH) (unidentified adenovirus [1]) | inhibition (INH) (Enterovirus [2]) | inhibition (Coxsackievirus B5 [3]) | CC50 at 72 h [4] | inhibition (Enterovirus [5]) | selectivity ratio [6] | inhibition (INH) (Influenza A virus [7]) | inhibition (Influenza A virus [8]) | CC50 at 72 h [9] | inhibition (unidentified adenovirus [10]) | CC50 at 72 h [11] | EC50 (Coxsackievirus B5 [12]) | EC50 (Enterovirus [2]) | selectivity ratio [13] | inhibition (INH) (Coxsackievirus B5 [12])
Fc1ccc(/C=N/c2sc3c(c2-c2nc4ccccc4s2)CCC3)cc1 | <50% | <50% | Active | 372 µg/mL (≈ 984 µM) | Active | 19.4 | <50% | Active | 290 µg/mL (≈ 765 µM) | Active | 302 µg/mL (≈ 799 µM) | 15.5 µg/mL (≈ 41 µM) | – | – | –
C(=N\c1sc2c(c1-c1nc3ccccc3s1)CCCC2)/c1ccc2c(c1)OCO2 | <50% | – | Active | 568 µg/mL (≈ 1360 µM) | Active | – | <50% | Active | 299 µg/mL (≈ 714 µM) | Active | 329 µg/mL (≈ 787 µM) | – | 32.6 µg/mL (≈ 77.9 µM) | 9.1 | <50%
Nc1sc2c(c1-c1nc3ccccc3s1)CCCC2 | <50% | – | – | 475 µg/mL (≈ 1660 µM) | – | 11.9 | <50% | – | 253 µg/mL (≈ 883 µM) | – | 163 µg/mL (≈ 570 µM) | 14.5 µg/mL (≈ 50.6 µM) | 14.1 µg/mL (≈ 49.2 µM) | 17.8 | –
Oc1ccccc1/C=N/c1sc2c(c1-c1nc3cc(Cl)ccc3s1)CCC2 | <50% | – | Active | 251 µg/mL (≈ 610 µM) | Active | – | <50% | Active | 269 µg/mL (≈ 655 µM) | Active | 210 µg/mL (≈ 511 µM) | – | 13.9 µg/mL (≈ 33.8 µM) | 19.2 | <50%
COc1cc(/C=N/c2sc3c(c2-c2nc4ccccc4s2)CCCC3)cc(OC)c1OC | <50% | <50% | Active | 448 µg/mL (≈ 963 µM) | Active | – | <50% | Active | 381 µg/mL (≈ 821 µM) | Active | 301 µg/mL (≈ 648 µM) | – | – | – | <50%
O=[N+]([O-])c1ccccc1/C=N/c1sc2c(c1-c1nc3ccccc3s1)CCCC2 | <50% | <50% | Active | 369 µg/mL (≈ 880 µM) | Active | 35 | <50% | Active | 255 µg/mL (≈ 609 µM) | Active | 393 µg/mL (≈ 937 µM) | 11.2 µg/mL (≈ 26.7 µM) | – | – | –
Fc1ccccc1/C=N/c1sc2c(c1-c1nc3ccccc3s1)CCCC2 | <50% | <50% | Active | 426 µg/mL (≈ 1090 µM) | Active | – | <50% | Active | 319 µg/mL (≈ 812 µM) | Active | 398 µg/mL (≈ 1010 µM) | – | – | – | <50%
Clc1ccc(/C=N/c2sc3c(c2-c2nc4ccccc4s2)CCCC3)cc1 | <50% | <50% | Active | 431 µg/mL (≈ 1050 µM) | Active | – | <50% | Active | 367 µg/mL (≈ 898 µM) | Active | 397 µg/mL (≈ 970 µM) | – | – | – | <50%
Clc1ccccc1/C=N/c1sc2c(c1-c1nc3ccccc3s1)CCCC2 | <50% | <50% | Active | 407 µg/mL (≈ 996 µM) | Active | – | <50% | Active | 332 µg/mL (≈ 811 µM) | Active | 370 µg/mL (≈ 904 µM) | – | – | – | <50%
Clc1ccc(/C=N/c2sc3c(c2-c2nc4ccccc4s2)CCC3)c(Cl)c1 | <50% | <50% | Active | 345 µg/mL (≈ 804 µM) | Active | – | <50% | Active | 160 µg/mL (≈ 372 µM) | Active | 310 µg/mL (≈ 722 µM) | – | – | – | <50%
O=[N+]([O-])c1ccc(/C=N/c2sc3c(c2-c2nc4ccccc4s2)CCCC3)cc1 | <50% | <50% | Active | 357 µg/mL (≈ 850 µM) | Active | – | <50% | Active | 316 µg/mL (≈ 754 µM) | Active | 454 µg/mL (≈ 1080 µM) | – | – | – | <50%
C(=N\c1sc2c(c1-c1nc3ccccc3s1)CCC2)/c1ccc2c(c1)OCO2 | <50% | <50% | Active | 449 µg/mL (≈ 1110 µM) | Active | – | <50% | Active | 310 µg/mL (≈ 766 µM) | Active | 356 µg/mL (≈ 881 µM) | – | – | – | <50%
C(=C\c1ccccc1)/C=N/c1sc2c(c1-c1nc3ccccc3s1)CCCC2 | <50% | <50% | Active | 389 µg/mL (≈ 971 µM) | Active | 31.6 | <50% | Active | 207 µg/mL (≈ 517 µM) | Active | 467 µg/mL (≈ 1170 µM) | 14.7 µg/mL (≈ 36.7 µM) | – | – | –
C(=C\c1ccccc1)/C=N/c1sc2c(c1-c1nc3ccccc3s1)CCC2 | <50% | <50% | Active | 100 µg/mL (≈ 259 µM) | Active | – | <50% | Active | 122 µg/mL (≈ 317 µM) | Active | 215 µg/mL (≈ 555 µM) | – | – | – | <50%
